ChEMBL document CHEMBL1123899, “Nucleic acid related compounds. 51. Synthesis and biological properties of sugar-modified analogues of the nucleoside antibiotics tubercidin, toyocamycin, sangivamycin, and formycin” (1987)
Converted amounts (≈) assume the structure as drawn.

Columns and labels:
[1] = test system: Sindbis virus; assay: Minimum inhibitory concentration required to reduce sindbis virus induced cytopathogenicity by 50%; format: functional
[2] = test system: Measles morbillivirus; assay: Minimum inhibitory concentration required to reduce measles virus induced cytopathogenicity by 50%; format: functional
[3] = test system: Human respirovirus 3; assay: Minimum inhibitory concentration required to reduce parainfluenza type 3 induced cytopathogenicity by 50%; format: functional
[4] = test system: Vero; assay: Minimum cytotoxic concentration required to cause a microscopically detectable alteration of normal cell morphology in Vero cells; format: functional, Chlorocebus sabaeus
Outline: (§1)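 Cytotoxicity read microscopically as the minimum concentration producing a detectable alteration of normal cell morphology, in PRK, HeLa or Vero cell cultures. Average of two to three separate experiments.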

[5] = test system: Coxsackievirus B4; assay: Minimum inhibitory concentration required to reduce Coxsackie virus type B-4-induced cytopathogenicity by 50%; format: functional
[6] = test system: L1210; assay: Minimum inhibitory concentration required to reduce incorporation of [5-3H]-Urd into TCA-insoluble material from murine leukemia L1210 cells; format: functional; conditions: Mus musculus
Outline: (§2)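 Murine L1210 leukemia cells were exposed to compound and incorporation of [4,5-3H]leucine (protein) or [5-3H]Urd (RNA) into TCA-insoluble material was measured. MIC50 is the concentration reducing incorporation by 50%. Values are averages of at least three separate experiments.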

[7] = test system: HeLa; assay: Minimum cytotoxic concentration required to cause a microscopically detectable alteration of normal cell morphology in Hela cells; format: functional, Homo sapiens; outline: as §1
[8] = test system: L1210; assay: Minimum inhibitory concentration required to reduce incorporation of [4,5-3H]leucine into TCA-insoluble material from murine leukemia L1210 cells; format: functional; conditions: Mus musculus; outline: as §2
[9] = test system: Human alphaherpesvirus 1; assay: Minimum inhibitory concentration required to reduce Herpes simplex virus type 1 (HSV-1, strain KOS) induced cytopathogenicity by 50%; format: functional
[10] = species: Oryctolagus cuniculus; assay: Minimum cytotoxic concentration required to cause a microscopically detectable alteration of normal cell morphology in primary rabbit kidney cells; format: functional; outline: as §1
[11] = test system: Mammalian orthoreovirus 1; assay: Minimum inhibitory concentration required to reduce reo virus type 1 induced cytopathogenicity by 50%; format: functional
[12] = test system: Vesicular stomatitis virus; assay: Minimum inhibitory concentration required to reduce vesicular stomatitis virus (VSV) induced cytopathogenicity by 50%; format: functional
[13] = test system: L1210; assay: Inhibition of murine leukemia L1210 cell growth; format: functional; conditions: Mus musculus
Outline: (§3)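 Murine L1210 leukemia cells; MIC50 is the concentration reducing cell growth, or incorporation of [methyl-3H]dThd into TCA-insoluble material (DNA synthesis), by 50%. Average of at least three separate experiments.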

[14] = test system: L1210; assay: Minimum inhibitory concentration required to reduce incorporation of [methyl-3H]dThd into TCA-insoluble material from murine leukemia L1210 cells; format: functional; conditions: Mus musculus; outline: as §3
[15] = test system: Vesicular stomatitis virus; assay: Minimum inhibitory concentration required to reduce Vesicular stomatitis virus (VSV) induced cytopathogenicity by 50%; format: functional
[16] = test system: Poliovirus 1; assay: Minimum inhibitory concentration required to reduce Polio virus type 1 induced cytopathogenicity by 50%; format: functional; conditions: Enterovirus C
[17] = test system: Human alphaherpesvirus 2; assay: Minimum inhibitory concentration required to reduce Herpes simplex virus type 2 (HSV-2 strain G) induced cytopathogenicity by 50%; format: functional

SMILES	MIC50 [1] [µg/mL]	MIC50 [2] [µg/mL]	MIC50 [3] [µg/mL]	MTC [4] [µg/mL]	MIC50 [5] [µg/mL]	MIC50 ([5]; Enterovirus B, read-out: MIC50) [µg/mL]	MIC50 [6] [µg/mL]	MTC [7] [µg/mL]	MIC50 [8] [µg/mL]	MIC50 [9] [µg/mL]	MTC [10] [µg/mL]	MIC50 [11] [µg/mL]	MIC50 [12] [µg/mL]	MIC50 [13] [µg/mL]	MIC50 [14] [µg/mL]	MIC50 [15] [µg/mL]	MIC50 [16] [µg/mL]	MIC50 [17] [µg/mL]
N#Cc1cn(C2OC(CO)CC2O)c2ncnc(N)c12 (centres undefined)	0.7 (≈ 2.54 µM)	> 1	0.4 (≈ 1.45 µM)	1	>1	0.7 (≈ 2.54 µM)	0.16 (≈ 0.581 µM)	1	0.113 (≈ 0.411 µM)	> 0.4	1	0.7 (≈ 2.54 µM)	> 1	0.02 (≈ 0.0727 µM)	93 (≈ 338 µM)	> 1	> 1	> 0.4
Nc1ncnc2c1ccn2C1OC(CO)CC1O (centres undefined)	> 100	> 100	20 (≈ 79.9 µM)	100	–	–	3.2 (≈ 12.8 µM)	40	2.08 (≈ 8.31 µM)	> 10	10	10 (≈ 40 µM)	> 10	0.38 (≈ 1.52 µM)	90 (≈ 360 µM)	20 (≈ 79.9 µM)	2 (≈ 7.99 µM)	> 10
Nc1ncnc2c(C3OC(CO)CC3O)n[nH]c12 (centres undefined)	> 400	100 (≈ 398 µM)	> 400	>400	–	> 400	> 1000	>400	> 1000	> 400	>400	> 400	> 400	> 1000	> 1000	> 400	> 400	–
NC(=O)c1cn([C@@H]2O[C@H](CO)[C@@H](O)[C@@H]2O)c2ncnc(N)c12	> 40	10 (≈ 32.3 µM)	1 (≈ 3.23 µM)	40	–	–	5.85 (≈ 18.9 µM)	10	2.2 (≈ 7.11 µM)	4 (≈ 12.9 µM)	40	6 (≈ 19.4 µM)	3 (≈ 9.7 µM)	0.98 (≈ 3.17 µM)	50 (≈ 162 µM)	1.5 (≈ 4.85 µM)	> 10	1 (≈ 3.23 µM)
Nc1ncnc2c1ccn2[C@@H]1O[C@H](CO)[C@H](O)[C@H]1O	> 40	> 40	> 40	40	–	–	–	4	–	0.2 (≈ 0.751 µM)	10	> 40	> 10	0.248 (≈ 0.931 µM)	6.7 (≈ 25.2 µM)	> 4	> 4	0.07 (≈ 0.263 µM)
Nc1ncnc2c1ccn2[C@@H]1O[C@H](CO)[C@@H](O)[C@@H]1O	> 400	> 400	300 (≈ 1130 µM)	>400	–	> 400	237 (≈ 890 µM)	>400	151 (≈ 567 µM)	125 (≈ 469 µM)	>400	> 400	> 400	7 (≈ 26.3 µM)	32 (≈ 120 µM)	> 350	> 400	40 (≈ 150 µM)
Nc1ncnc2c([C@H]3C[C@H](O)[C@@H](CO)O3)n[nH]c12	> 400	> 400	> 400	>400	–	> 400	> 100	>400	> 1000	> 400	>400	> 400	> 400	867 (≈ 3450 µM)	> 1000	> 400	> 400	> 400
NC(=O)c1cn([C@H]2C[C@H](O)[C@@H](CO)O2)c2ncnc(N)c12	> 10	> 10	> 10	10	–	–	–	10	–	2 (≈ 6.82 µM)	10	> 10	2 (≈ 6.82 µM)	1.21 (≈ 4.13 µM)	16 (≈ 54.6 µM)	1 (≈ 3.41 µM)	> 10	1 (≈ 3.41 µM)
N#Cc1cn([C@H]2C[C@H](O)[C@@H](CO)O2)c2ncnc(N)c12	> 1	0.5 (≈ 1.82 µM)	> 1	1	–	–	0.34 (≈ 1.24 µM)	4	0.265 (≈ 0.963 µM)	> 1	4	> 1	0.5 (≈ 1.82 µM)	0.109 (≈ 0.396 µM)	10 (≈ 36.3 µM)	0.08 (≈ 0.291 µM)	> 4	0.3 (≈ 1.09 µM)
N#Cc1cn([C@@H]2O[C@H](CO)[C@@H](O)[C@@H]2O)c2ncnc(N)c12	> 10	> 10	> 10	10	–	> 10	10.3 (≈ 35.4 µM)	10	4.8 (≈ 16.5 µM)	7 (≈ 24 µM)	10	> 10	> 10	2 (≈ 6.87 µM)	14 (≈ 48.1 µM)	> 10	> 10	2 (≈ 6.87 µM)
NC(=O)c1cn(C2OC(CO)CC2O)c2ncnc(N)c12 (centres undefined)	> 40	> 40	10 (≈ 34.1 µM)	40	–	> 40	–	40	–	> 10	10	> 40	> 10	0.46 (≈ 1.57 µM)	17 (≈ 58 µM)	> 40	> 40	> 10
Nc1ncnc2c1ccn2[C@H]1C[C@H](O)[C@@H](CO)O1 [2'-Deoxytubercidin]	> 400	> 200	40 (≈ 160 µM)	>400	–	–	205 (≈ 819 µM)	>400	44 (≈ 176 µM)	50 (≈ 200 µM)	>400	200 (≈ 799 µM)	125 (≈ 499 µM)	23 (≈ 91.9 µM)	127 (≈ 507 µM)	150 (≈ 599 µM)	150 (≈ 599 µM)	40 (≈ 160 µM)
Nc1ncnc2c([C@@H]3O[C@H](CO)[C@@H](O)[C@H]3O)[nH]nc12 [FORMYCIN]	> 10	> 10	2 (≈ 7.48 µM)	10	–	–	25.7 (≈ 96.2 µM)	1	5.5 (≈ 20.6 µM)	10 (≈ 37.4 µM)	20	> 10	10 (≈ 37.4 µM)	3.7 (≈ 13.8 µM)	7.5 (≈ 28.1 µM)	> 1	> 1	8 (≈ 29.9 µM)
NC(=O)c1ncn([C@@H]2O[C@H](CO)[C@@H](O)[C@H]2O)n1 [RIBAVIRIN]	65 (≈ 266 µM)	30 (≈ 123 µM)	50 (≈ 205 µM)	>400	70 (≈ 287 µM)	40 (≈ 164 µM)	–	>400	–	> 400	>400	75 (≈ 307 µM)	300 (≈ 1230 µM)	–	–	4 (≈ 16.4 µM)	20 (≈ 81.9 µM)	> 400
NC(=O)c1cn([C@@H]2O[C@H](CO)[C@@H](O)[C@H]2O)c2ncnc(N)c12 [SANGIVAMYCIN]	> 0.4	–	0.02 (≈ 0.0647 µM)	0.4	–	–	–	0.4	0.014 (≈ 0.0453 µM)	0.07 (≈ 0.226 µM)	1	> 0.4	0.02 (≈ 0.0647 µM)	0.019 (≈ 0.0614 µM)	> 100	0.04 (≈ 0.129 µM)	0.07 (≈ 0.226 µM)	0.07 (≈ 0.226 µM)
N#Cc1cn([C@@H]2O[C@H](CO)[C@@H](O)[C@H]2O)c2ncnc(N)c12 [TOYOCAMYCIN]	> 0.04	–	> 0.04	0.04	–	–	0.071 (≈ 0.244 µM)	0.4	0.039 (≈ 0.134 µM)	> 0.04	0.04	> 0.04	> 0.04	0.006 (≈ 0.0206 µM)	38 (≈ 130 µM)	0.07 (≈ 0.24 µM)	> 0.4	> 0.04
Nc1ncnc2c1ccn2[C@@H]1O[C@H](CO)[C@@H](O)[C@H]1O [TUBERCIDIN]	0.2 (≈ 0.751 µM)	0.3 (≈ 1.13 µM)	0.07 (≈ 0.263 µM)	0.4	0.07 (≈ 0.263 µM)	0.07 (≈ 0.263 µM)	0.29 (≈ 1.09 µM)	0.4	0.173 (≈ 0.65 µM)	0.1 (≈ 0.376 µM)	0.4	0.04 (≈ 0.15 µM)	0.02 (≈ 0.0751 µM)	0.04 (≈ 0.15 µM)	5.4 (≈ 20.3 µM)	0.01 (≈ 0.0376 µM)	0.02 (≈ 0.0751 µM)	0.1 (≈ 0.376 µM)
